From ChEMBL document CHEMBL1143121, “Is adamantane a suitable substituent to pre-organize the acid orientation in E-selectin antagonists?” (Bioorg Med Chem, 2008) come the findings set out here.

pIC50: −log10 of the molar value.

The first test addresses T1, E-selectin (Homo sapiens, UniProt P16581).
T1 sequence (P16581 whole entry): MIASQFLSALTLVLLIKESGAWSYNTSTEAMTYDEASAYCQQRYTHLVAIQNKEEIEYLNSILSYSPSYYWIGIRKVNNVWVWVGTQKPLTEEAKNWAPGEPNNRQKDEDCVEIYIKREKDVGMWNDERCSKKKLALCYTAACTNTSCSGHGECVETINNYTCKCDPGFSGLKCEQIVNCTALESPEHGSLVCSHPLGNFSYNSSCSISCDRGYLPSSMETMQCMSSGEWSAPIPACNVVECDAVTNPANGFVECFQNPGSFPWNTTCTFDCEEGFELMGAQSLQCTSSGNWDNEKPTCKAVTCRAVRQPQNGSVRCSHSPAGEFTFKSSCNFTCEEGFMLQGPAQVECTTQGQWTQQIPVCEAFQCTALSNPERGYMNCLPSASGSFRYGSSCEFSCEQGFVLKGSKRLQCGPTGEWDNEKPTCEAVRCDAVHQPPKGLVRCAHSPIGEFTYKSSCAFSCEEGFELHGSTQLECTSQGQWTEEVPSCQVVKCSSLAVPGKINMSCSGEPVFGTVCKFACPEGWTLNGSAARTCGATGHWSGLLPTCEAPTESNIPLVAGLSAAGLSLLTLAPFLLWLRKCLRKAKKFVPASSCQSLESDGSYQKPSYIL
In words: Binding affinity to E-selectin. In short, it runs like this:
(§1)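 Competitive binding ELISA against E-selectin, run by a previously published procedure. A reference antagonist was included in the assay for relative comparison. The acid test compounds were purified by size exclusion chromatography to remove traces of polyanionic ion-exchange resin that could give false positives.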
What is called pIC50 is the IC50 on a negative log10 scale, so that one unit is a factor of ten. `CC(=O)N[C@@H]1[C@@H](O[C@@H]2O[C@@H](C)[C@@H](O)[C@@H](O)[C@@H]2O)[C@H](O[C@@H]2O[C@H](CO)[C@H](O)[C@H](O[C@]3(C(=O)O)C[C@H](O)[C@@H](NC(C)=O)[C@H]([C@H](O)[C@H](O)CO)O3)[C@H]2O)[C@@H](CO)O[C@H]1O` showed a pIC50 of 3.00.
The same measure, in the same setting: the result for `CC(=O)N[C@H]1[C@H]([C@H](O)[C@H](O)CO)O[C@@](O[C@H]2[C@@H](O)[C@@H](CO)O[C@@H](O[C@@H]3CCCC[C@H]3O[C@@H]3O[C@@H](C)[C@@H](O)[C@@H](O)[C@@H]3O)[C@@H]2O)(C(=O)O)C[C@@H]1O` reads 3.22.

The target of another test is T2, E-selectin (Homo sapiens) (UniProt P16581).
T2 sequence (whole entry): T1 sequence (P16581 whole entry)
In words: Binding affinity to E-selectin relative to (2S,4S,5R,6R)-5-acetamido-2-((2R,3S,4S,5R,6R)-3,5-dihydroxy-2-(hydroxymethyl)-6-((1R,2R)-2-((2S,3S,4R,5S,6S)-3,4,5-trihydroxy-6-methyl-tetrahydro-2H-pyran-2-yloxy)cyclohexyloxy)-tetrahydro-2H-pyran-4-yloxy)-4-hydroxy-6-((1R,2R)-1,2,3-trihydroxypropyl)-tetrahydro-2H-pyran-2-carboxylic acid. In short, it runs like this:
as §1
As to `C[C@H](O[C@H]1[C@@H](O)[C@@H](CO)O[C@@H](O[C@@H]2CCCC[C@H]2O[C@@H]2O[C@@H](C)[C@@H](O)[C@@H](O)[C@@H]2O)[C@@H]1O)C(=O)O`, the Activity turned out to be 2.4.
Still for that read-out and setting: the result for `C[C@@H]1O[C@@H](O[C@@H]2CCCC[C@H]2O[C@@H]2O[C@H](CO)[C@H](O)[C@H](O[C@@H](CC3CCCCC3)C(=O)O)[C@H]2O)[C@@H](O)[C@H](O)[C@@H]1O` reads 0.15; that for `C[C@@H]1O[C@@H](O[C@@H]2CCCC[C@H]2O[C@@H]2O[C@H](CO)[C@H](O)[C@H](O[C@H](Cc3ccccc3)C(=O)O)[C@H]2O)[C@@H](O)[C@H](O)[C@@H]1O`, over 10.
On the same count and under the same terms, the result for `C[C@@H]1O[C@@H](O[C@@H]2CCCC[C@H]2O[C@@H]2O[C@H](CO)[C@H](O)[C@H](O[C@H](CC3CCCCC3)C(=O)O)[C@H]2O)[C@@H](O)[C@H](O)[C@@H]1O` reads over 10; that for `C[C@@H]1O[C@@H](O[C@@H]2CCCC[C@H]2O[C@@H]2O[C@H](CO)[C@H](O)[C@H](O[C@H](C)C(=O)O)[C@H]2O)[C@@H](O)[C@H](O)[C@@H]1O`, over 10.
With `C[C@@H]1O[C@@H](O[C@@H]2CCCC[C@H]2O[C@@H]2O[C@H](CO)[C@H](O)[C@H](OCC(=O)O)[C@H]2O)[C@@H](O)[C@H](O)[C@@H]1O`, the Activity is over 10.
Same read-out and setting: the result for `C[C@@H]1O[C@@H](O[C@@H]2CCCC[C@H]2O[C@@H]2O[C@H](CO)[C@H](O)[C@H](O[C@@H](Cc3ccccc3)C(=O)O)[C@H]2O)[C@@H](O)[C@H](O)[C@@H]1O` reads 0.6; that for `C[C@@H]1O[C@@H](O[C@@H]2CCCC[C@H]2O[C@@H]2O[C@H](CO)[C@H](O)[C@H](O[C@@H](CC34CC5CC(CC(C5)C3)C4)C(=O)O)[C@H]2O)[C@@H](O)[C@H](O)[C@@H]1O`, 0.32; that for `C[C@@H]1O[C@@H](O[C@@H]2CCCC[C@H]2O[C@@H]2O[C@H](CO)[C@H](O)[C@H](O[C@H](CC34CC5CC(CC(C5)C3)C4)C(=O)O)[C@H]2O)[C@@H](O)[C@H](O)[C@@H]1O`, over 10.
